Autophagy mod – modulators of autophagy; MEF GFP-LC3 puncta imaging; test concentration mostly 10 µM; calls only at 10 µM (by protocol); 190,000 compounds, 0.98% hits;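 active = percentage of spot-positive cells more than 3 SD above its plate mean, without a fluorescence outlier flag or 80% toxicity; inconclusive = no clear call, values can overlap the other calls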
Dynein cargo inh – dynein cargo transport inhibition | 3617.4 mouse cells, GR-EGFP nuclear translocation imaging; test concentration mostly 20 µM; stimulated with dexamethasone, 1 µM; hits give low values | AID 1381 | 220,000 compounds, 0.47% hits | z-score, hits read low;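 active = plate z-score of nuclear minus cytoplasmic receptor signal below a set negative limit, without overly bright fluorescence or cell loss, cut at about -3.5 in these data, passing the limit was not always enough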;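 also: z-score of nuclear minus cytoplasmic ring GR-EGFP intensity difference per well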
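Buffer or medium: Induction medium lacking tetracycline, stripped serum | Also added: Dexamethasone agonist, 1.0 µM final, for 30 min | Timing: 48 h induction, 1 h compound, 30 min dex at 37 °C | Detection: Formaldehyde fixation, Hoechst nuclear stain, 10x automated fluorescence imaging | Measure: Nuclear versus cytoplasmic GR-EGFP signal, averaged per well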
Furin inhibitor – blocks human furin protease activity; 220,000 compounds, 0.061% hits; purified furin, fluorogenic substrate cleavage; AID 463115; inhibition, % at 20 µM or 30 µM; in the data active = inhibition above about 25%
Target sequence (P09958 108-714 limits assumed): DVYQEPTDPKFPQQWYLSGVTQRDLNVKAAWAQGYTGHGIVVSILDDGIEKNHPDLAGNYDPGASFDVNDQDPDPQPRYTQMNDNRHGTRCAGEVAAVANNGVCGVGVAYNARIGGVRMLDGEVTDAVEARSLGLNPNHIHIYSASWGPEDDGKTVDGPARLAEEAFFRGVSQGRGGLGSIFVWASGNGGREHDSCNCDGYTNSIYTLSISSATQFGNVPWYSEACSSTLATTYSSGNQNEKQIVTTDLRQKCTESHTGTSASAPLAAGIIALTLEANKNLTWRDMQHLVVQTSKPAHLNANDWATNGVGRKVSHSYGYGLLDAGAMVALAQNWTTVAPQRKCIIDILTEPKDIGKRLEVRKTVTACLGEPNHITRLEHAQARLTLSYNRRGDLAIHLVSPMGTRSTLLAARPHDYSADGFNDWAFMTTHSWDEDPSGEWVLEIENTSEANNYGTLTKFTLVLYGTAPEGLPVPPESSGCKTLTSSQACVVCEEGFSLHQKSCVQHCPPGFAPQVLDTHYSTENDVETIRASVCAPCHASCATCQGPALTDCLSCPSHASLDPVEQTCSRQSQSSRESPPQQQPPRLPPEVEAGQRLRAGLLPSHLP
INS promoter inh – TRM-6 insulin promoter activity inhibition | TRM-6 cells (human fetal islet line), insulin promoter-eGFP reporter, imaging; reporter expression induced with tamoxifen | 130,000 compounds, 0.9% hits | inhibition, % at 2 µM | AID 1273;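 active = inhibition above the mean plus 3 SD, with well images judged a real hit on visual review, cut at about 60% in these data, passing the limit was not always enough; inconclusive = inhibition over the cutoff but images rejected on review; inactive = inhibition not above the cutoff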
HSV augment – increases HSV replication in cells. AID 1956. 220,000 compounds, 0.005% hits. HSV replication augmentation in cells, fold increase. maximum fold increase; in the data active = maximum fold increase above about 1.5; inconclusive = no clear call, values can overlap the other calls; tested in PC3 cells
Insulin prom up – MIN6 insulin promoter up-regulation | AID 1625 | z-score at 5 µM | 190,000 compounds, 0.3% hits | MIN6 insulin promoter-GFP reporter, high-content imaging; hits give high values;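 active = z-score above 3 at 5 µM with at least 500 cells counted in the well; inconclusive = wells under 500 cells, flagged as cytotoxic or low count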
Dynein confirm – dynein cargo transport inhibition, confirmation | shares compounds with Dynein cargo inh | 3617.4 GR-EGFP nuclear translocation imaging, dexamethasone-induced | calls only at 20 µM | 1,000 compounds, 69% hits | AID 463116;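 active = inhibition of receptor movement into the nucleus at or above a set limit in both runs, with normal cell brightness and cell count; inconclusive = limit reached in only one run, brightness and count normal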;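 also: dexamethasone at 1 µM final in well for 30 min; nuclear minus cytoplasmic GR-EGFP mean intensity difference in channel 2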
Numbers stand for hits; 0 = inactive; ? = inconclusive; - = no result given; + = active, no number. This is a sample that favours compounds with a hit; in the whole collection about 2% have one here.

SMILES	Autophagy mod	Dynein cargo inh	Furin inhibitor	INS promoter inh	HSV augment	Insulin prom up	Dynein confirm
CCOc1ccc(N(CC(=O)N/N=C/c2ccc(OC(C)C)cc2)S(C)(=O)=O)cc1	0	0	0	0	0	-	-
COc1cc(/C=C2\SC(=O)NC2=O)ccc1Oc1ccc([N+](=O)[O-])cc1[N+](=O)[O-]	0	-3.8	0	-	0	0	?
CCOC(=O)/C(=N\Nc1ccccc1[N+](=O)[O-])c1csc(N)n1	0	0	0	-	0	0	-
COc1ccc(N(C(=O)CNC(=O)c2cccs2)C(C(=O)NCC2CCCO2)c2ccc(OC)c(OC)c2)cc1 (stereo not given)	0	0	0	-	0	0	-
Cc1ccccc1C(=O)c1cccn1CC(=O)NCCC1=CCCCC1	0	0	0	0	0	0	-
CCCCCCNC(=O)n1cc(F)c(=O)[nH]c1=O	-	-	-	-	0	-	-
COc1ccc(C(=O)C(CN2CCCC2)c2ccccc2)cc1 (stereo not given)	0	-4.28	0	-	0	0	+
COC/C=C/C1=CC2=CC(=O)C(C)(OC(=O)c3cnc4ccccc4n3)C(=O)C2=CN1Cc1ccc(OC)cc1 (stereo not given)	-	-5.2	0	-	0	0	+
CC(=O)/C(=C/c1ccccc1)C(=O)Nc1ccccc1C	0	-6.71	0	-	0	0	+
Cc1ccc(S(=O)(=O)N2CCc3ccccc3C2CC(=O)O)cc1 (stereo not given)	-	0	0	-	0	0	-
CCOc1cc(/C=C2\C(=O)N(CCc3ccc(OC)c(OC)c3)C(C)=C2C(=O)OC)ccc1O	0	-4	0	0	0	0	0
CCOC(=O)c1cc(CC)sc1/N=C/C1C(=O)CCCC1=O	0	0	0	-	0	0	-
COc1ccc(Oc2ccc(/C=C/C(=O)c3ccc(O)cc3)cc2[N+](=O)[O-])cc1	0	-3.6	0	0	0	0	+
COC(=O)C1=C(C)N(Cc2ccc(C)cc2)C(=O)/C1=C\c1cc(OC)c(OC)c(OC)c1	0	-3.5	0	-	0	-	+
Cc1ccc(NC(=O)COC(=O)c2ccc([N+](=O)[O-])o2)cc1S(=O)(=O)N1CCCCCC1	0	0	0	0	0	0	-
Cc1ccc(N2C(=O)c3cccc4c(N)ccc(c34)C2=O)c2cccnc12	-	-5.35	0	-	-	?	?
COc1ccc(C(=O)/C=C/c2cccs2)c(OC(=O)N2CCOCC2)c1	0	0	0	-	0	0	-
O=S(=O)(c1cnc(Cl)c(Br)c1)N1CCc2ccccc21	-	-4.7	0	-	0	0	+
CC(C)CN1C(=O)/C(=C/c2c(N3CCc4ccccc4C3)nc3ccccn3c2=O)SC1=S	-	0	0	-	?	17	0
CN(C)CC(C)(C)CN=Cc1c(O)[nH]c2ccccc12	-	0	0	-	0	0	-
CN(C(=O)COC(=O)c1nc(Cl)c(Cl)c(Cl)c1Cl)C1CCS(=O)(=O)C1 (stereo not given)	0	-4.62	0	-	0	0	+
CC1(C)CC(NC(=O)CCc2nnc(CCCCc3ccccc3)o2)CCO1 (stereo not given)	0	0	0	-	0	-	-
Cc1ccc(C2CC(c3ccc(Cl)cc3)=NNC2=O)cc1 (stereo not given)	0	0	0	-	0	0	-
CC(C)(c1ccccc1)c1ccc(OCC(O)CNC2CCN(Cc3ccccc3)CC2)cc1 (stereo not given)	+	-5	0	0	0	?	0
Clc1ncnc2scc(C3COc4ccccc4O3)c12 (stereo not given)	0	-4.2	0	0	0	-	+
SMILES	Autophagy mod	Dynein cargo inh	Furin inhibitor	INS promoter inh	HSV augment	Insulin prom up	Dynein confirm
Cc1cccc(C2=NC(C(F)(F)F)(C(F)(F)F)c3c(n(-c4ccc(F)cc4)c(=O)[nH]c3=O)N2)c1	0	-3.7	0	0	0	0	0
O=c1oc(-c2ccco2)nc2ccccc12	0	-3.55	0	0	0	0	0
O=C(Cn1nc(-c2ccc3c(c2)OCCO3)ccc1=O)Nc1cccc(NC(=O)c2ccccn2)c1	0	0	0	0	0	0	-
CCC(=O)Nc1ccc(/C=C(\C(C)=O)C(=O)c2ccccc2)cc1	-	-4.1	0	-	0	0	+
COc1ccc(OC)c(S(=O)(=O)Nc2ccc(O)c3ccccc23)c1	0	-4.16	0	0	0	0	0
O=c1oc2c3c4c(cc2c(C(F)(F)F)c1CCN1CCOCC1)CCCN4CCC3	?	-5.66	0	0	?	-	+
COC(=O)c1cc([N+](=O)[O-])c(-n2cncn2)c([N+](=O)[O-])c1	0	-4.61	0	-	0	0	+
CCOc1cc(/C=C2\C(=O)N(Cc3ccco3)C(C)=C2C(=O)OC)ccc1O	0	-4.35	0	-	0	0	+

Screening results as filed in PubChem BioAssay.
